A selection: hits, their analogues and other compounds. The true share with any hit is near 1.8%.
CHRM4 PAM: human M4 muscarinic receptor positive allosteric modulators, primary screen, CHO-K1 cells, Fluo-8 calcium fluorescence | CHO-K1 hM4/Gqi5, ACh EC20; 0% = ACh EC20, 100% = maximal ACh | activation, % at 3 µM | Muscarinic acetylcholine receptor M4 (Homo sapiens), P08173 | actives 0.4% (n = 360,000);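 active means activation above its plate's cutoff, the mean activation of sample wells plus 3 SD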
Target sequence (P08173 whole entry, looked up): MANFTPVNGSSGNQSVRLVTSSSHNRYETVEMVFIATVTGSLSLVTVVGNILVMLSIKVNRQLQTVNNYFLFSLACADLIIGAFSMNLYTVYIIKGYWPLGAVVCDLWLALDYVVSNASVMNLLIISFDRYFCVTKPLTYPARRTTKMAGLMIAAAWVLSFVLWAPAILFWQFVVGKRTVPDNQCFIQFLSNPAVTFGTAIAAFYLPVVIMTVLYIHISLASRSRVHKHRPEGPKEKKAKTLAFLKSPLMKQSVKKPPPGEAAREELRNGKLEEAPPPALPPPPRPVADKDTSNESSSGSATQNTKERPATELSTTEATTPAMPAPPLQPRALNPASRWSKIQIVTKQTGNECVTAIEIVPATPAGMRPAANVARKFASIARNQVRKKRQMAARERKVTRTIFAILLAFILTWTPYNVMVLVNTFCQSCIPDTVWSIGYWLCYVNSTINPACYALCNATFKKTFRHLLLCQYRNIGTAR
M4 antag: human M4 muscarinic receptor antagonists, primary screen, CHO cells, Fluo-8 calcium fluorescence. Muscarinic acetylcholine receptor M4 (Homo sapiens), P08173. actives 0.73% (n = 360,000). inhibition, % at 3 µM. CHO-hM4 cells, ACh EC80;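 active means inhibition above its plate's cutoff, the mean inhibition of sample wells plus 3 SD, cut at about 27% in these data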;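 further: 0% = acetylcholine EC80 with DMSO and 100% = DMSO without agonist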
CHRM4 agonist: human M4 muscarinic receptor agonists, primary screen, CHO-K1 cells, Fluo-8 calcium fluorescence; Muscarinic acetylcholine receptor M4 (Homo sapiens), P08173; CHO-K1 hM4/Gqi5; vehicle 0%, full acetylcholine response 100%; activation, % at 3 µM; actives 0.14% (n = 360,000); AID 624127, 2012;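 active means activation above the run mean over all test wells plus 3 SD, cut at about 32% in these data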;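 further: peak over basal fluorescence ratio per well then scaled between controls; 0% = DMSO wells and 100% = acetylcholine at EC100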
CHRM5 antagonist: human M5 muscarinic receptor antagonists, primary screen, CHO cells, Fluo-8 calcium fluorescence | CHO-hM5 cells, ACh EC80 | AID 624040, 2012 | actives 0.59% (n = 360,000) | inhibition, % at 3 µM | Muscarinic acetylcholine receptor M5 (Homo sapiens), P08912;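 active means inhibition above a per-plate cutoff, the mean of that plate's test compounds plus 3 SD, cut at about 27% in these data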;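 further: 0% = acetylcholine EC80 with DMSO and 100% = DMSO without agonist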
M5 ag: human M5 muscarinic receptor agonists, primary screen, CHO-K1 cells, Fluo-8 calcium fluorescence | activation, % at 3 µM | Muscarinic acetylcholine receptor M5 (Homo sapiens), P08912 | actives 0.19% (n = 360,000) | AID 624037, 2012 | CHO-K1 hM5 cells; 0% DMSO wells, 100% maximal acetylcholine response;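 active means activation above the run's mean over test compounds plus 3 SD, cut at about 23% in these data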;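 further: signal is peak over basal fluorescence ratio across the kinetic read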
M5 PAM: human M5 muscarinic receptor positive allosteric modulators, primary screen, CHO-K1 cells, Fluo-8 calcium fluorescence | Muscarinic acetylcholine receptor M5 (Homo sapiens), P08912 | CHO-K1 hM5, ACh EC20 PAM; 0% = ACh EC20, 100% = ACh EC100 | activation, % at 3 µM | actives 0.3% (n = 360,000);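 active means activation above the run cutoff, the mean activation of all test compounds plus 3 SD, cut at about 18% in these data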
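Assay system: CHO-K1 hM5 cells. Also added: acetylcholine at EC20 concentration, added after compound. Dosing: 3 µM, single dose. Times: compound preincubation 140 s before EC20 acetylcholine addition. Signal: Fluo-8 calcium fluorescence. Measure: % activation relative to EC20 and EC100 ACh responses. Repeats: singlicate, one well per test compound.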
* = called active by the depositor.

Screening COCCNC(=O)C1(C)CCCN(Cc2csc(-c3ccc(Cl)cc3)n2)C1 (configuration not stated) returned CHRM4 PAM 1.4, M4 antag -5.4, CHRM4 agonist 3.7, CHRM5 antagonist -0.3, M5 ag -2.0 and M5 PAM 0.5.
For O=c1[nH]c2ccccc2c2ccc(Cl)cc12 the results were CHRM4 PAM 0.9, M4 antag -11.9, CHRM4 agonist 0.5, CHRM5 antagonist 11.9, M5 ag -3.5 and M5 PAM -0.6.
CC(=NNC(=O)c1ccncc1)c1ccc2ccccc2c1O was read as CHRM4 PAM -12.7, M4 antag 10.7, CHRM4 agonist 56.5*, CHRM5 antagonist 18.6, M5 ag 194.1* and M5 PAM -47.6.
Screening CC1CCN(CCOc2ccc(C(=O)c3ccccc3)cc2)CC1 returned CHRM4 PAM -16.5, M4 antag 42.8*, CHRM4 agonist 0.5, CHRM5 antagonist 7.2, M5 ag -20.1 and M5 PAM -4.5.
Screening O=C(COc1ccc(-c2ccccc2)cc1)NNC(=O)Nc1ccc(F)cc1F returned CHRM4 PAM -0.1, M4 antag 7.8, CHRM4 agonist 0.4, CHRM5 antagonist 19.4, M5 ag 2.7 and M5 PAM 43.3*.
For COC(=O)c1cn(-c2nc3ccccc3s2)nn1 the results were CHRM4 PAM -7.9, M4 antag 10.6, CHRM4 agonist 11.9, CHRM5 antagonist 10.9, M5 ag 5.0 and M5 PAM -11.6.
CSC1=NSC2=NC(=O)/C(=C/c3coc4ccc(O)cc4c3=O)C(=N)N12 was read as CHRM4 PAM -8.0, M4 antag 20.2, CHRM4 agonist 26.2, CHRM5 antagonist 28.1*, M5 ag 52.5* and M5 PAM -4.9.
For COC(=O)Nc1nncs1 the results were CHRM4 PAM -8.8, M4 antag 0.4, CHRM4 agonist -0.7, CHRM5 antagonist 0.1, M5 ag -0.1 and M5 PAM 4.2.
For Cc1cccc(N2C(=O)c3cccc4c(N)ccc(c34)C2=O)c1 the results were CHRM4 PAM -18.1, M4 antag 29.2*, CHRM4 agonist 103.8*, CHRM5 antagonist 50.9*, M5 ag 379.9* and M5 PAM -30.5.
Screening C[C@@H]1CN(Cc2nc(-c3cccs3)no2)C[C@H](C)O1 returned CHRM4 PAM 4.1, M4 antag 27.2*, CHRM4 agonist 0.9, CHRM5 antagonist 11.1, M5 ag -0.8 and M5 PAM -9.5.
`O=C(COC(=O)C1CCC1)Nc1ccc(OC(F)F)cc1` gave CHRM4 PAM -3.6, M4 antag -0.2, CHRM4 agonist 0.6, CHRM5 antagonist 0.2, M5 ag -4.8 and M5 PAM 0.8.
`Cc1ccccc1C(=O)NC(NC(=S)Nc1ccc(S(N)(=O)=O)cc1)C(Cl)(Cl)Cl` (configuration not stated) gave CHRM4 PAM 24.0*, M4 antag 3.6, CHRM4 agonist 2.1, CHRM5 antagonist 11.3, M5 ag -0.4 and M5 PAM 1.6.
`O=C(CC(c1ccccc1O)N1CCCCC1)N1CCCCC1` (configuration not stated) gave CHRM4 PAM -29.1, M4 antag 77.9*, CHRM4 agonist 1.6, CHRM5 antagonist 7.7, M5 ag -7.1 and M5 PAM -16.8.
Screening COc1ccc(CCN2C(=O)CCC2(C)c2nnnn2-c2ccc3c(c2)OCCO3)cc1OC (configuration not stated) returned CHRM4 PAM 7.0, M4 antag -4.8, CHRM4 agonist 4.2, CHRM5 antagonist -0.3, M5 ag 3.6 and M5 PAM 0.1.
For CC(OC(=O)c1cccc(O)c1)C(=O)N(C)Cc1ccccc1 (configuration not stated) the results were CHRM4 PAM 1.8, M4 antag 5.1, CHRM4 agonist 0.7, CHRM5 antagonist 7.2, M5 ag -0.4 and M5 PAM -5.9.
`CCOC(=O)[C@]12CCC=C1N(CCC1=CCCCC1)C(=O)[C@H](CC(=O)N1CCOCC1)C2` gave CHRM4 PAM 4.9, M4 antag -6.0, CHRM4 agonist 0.8, CHRM5 antagonist -8.2, M5 ag -0.7 and M5 PAM -4.9.
O=C(CC1NCCNC1=O)Nc1ccccc1 (configuration not stated) was read as CHRM4 PAM 8.4, M4 antag -6.8, CHRM4 agonist 2.0, CHRM5 antagonist 3.2, M5 ag -0.7 and M5 PAM 2.4.
For CCN(CC)c1ccc(C2C(C(=O)OCCOC)=C(C)NC3=C2C(=O)CCC3)cc1 (configuration not stated) the results were CHRM4 PAM -19.5, M4 antag 34.8*, CHRM4 agonist 1.3, CHRM5 antagonist 21.8, M5 ag -7.1 and M5 PAM -14.6.
`Cc1ccccc1CS(=O)(=O)c1nnc([C@H](CC(C)C)NC(=O)OC(C)(C)C)o1` gave CHRM4 PAM -11.3, M4 antag 28.2*, CHRM4 agonist 1.6, CHRM5 antagonist -0.8, M5 ag 0.9 and M5 PAM 5.3.
CCCC(C(=O)Nc1ccc(S(=O)(=O)N2CCOCC2)cc1)c1ccccc1 (configuration not stated) was read as CHRM4 PAM -5.3, M4 antag 4.4, CHRM4 agonist 22.1, CHRM5 antagonist 5.2, M5 ag 23.3* and M5 PAM -5.8.
Screening CCN1/C(=C2\C(=O)N(c3ccccc3)N=C2C)C=Cc2cc(C)ccc21 returned CHRM4 PAM -9.0, M4 antag 5.4, CHRM4 agonist 13.9, CHRM5 antagonist 11.5, M5 ag 38.7* and M5 PAM -18.0.
Cc1ccc(S(=O)(=O)N2CCOCC2)cc1NC(=O)COC(=O)C1CCC1 was read as CHRM4 PAM 2.5, M4 antag -8.9, CHRM4 agonist 2.1, CHRM5 antagonist -1.4, M5 ag -0.2 and M5 PAM 0.6.
CC(C)(C)c1ccc(NC(=O)c2cc[n+]([O-])cc2)cc1 was read as CHRM4 PAM 1.2, M4 antag 0.1, CHRM4 agonist 0.8, CHRM5 antagonist 16.8, M5 ag -1.8 and M5 PAM 0.4.
`CC(=O)NC(c1cccc(F)c1)c1nc(-c2ccc(N(C)C)cc2)cs1` (configuration not stated) gave CHRM4 PAM 4.5, M4 antag -14.4, CHRM4 agonist 1.5, CHRM5 antagonist 0.2, M5 ag -0.6 and M5 PAM -3.4.
For COc1ccccc1C(=O)Nc1nc(-c2ccc(S(=O)(=O)N3CCOCC3)cc2)cs1 the results were CHRM4 PAM -15.0, M4 antag 36.2*, CHRM4 agonist 21.9, CHRM5 antagonist 29.9*, M5 ag 2.8 and M5 PAM -55.1.

Screening results (PubChem BioAssay)
